TRPC6 inh = mouse TRPC6 channel inhibitors, primary screen, cell-based, HEK293, membrane potential dye; Short transient receptor potential channel 6 (Mus musculus), Q61143; AID 2553, 2010; ACh-evoked depolarization; stronger effect = lower value; 310,000 compounds, 1.1% hits; B-score at 10 µM;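 active means B-score under library mean minus 3 SD, initial fluorescence not abnormally high, positive integrated signal ratio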;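 further: B-score derived from integrated fluorescence ratio over the kinetic read; more negative B-score means stronger inhibition of depolarization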
TRPC4 potent = positive allosteric modulators of TRPC4, primary screen, cell-based, mouse TRPC4beta, HEK293 mu-opioid, Fluo-4 calcium. 310,000 compounds, 0.42% hits. AID 2227, 2009. DAMGO EC20, Fluo-4 Ca2+ flux; stronger effect = higher value. B-score at 10 µM;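 active means B-score of calcium response area above 5 SD of library B-scores, with initial fluorescence ratio within 5 SD of library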;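 further: B-score of integrated fluorescence ratio over time as area under calcium response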
Target sequence (Q9QUQ5 whole entry, looked up): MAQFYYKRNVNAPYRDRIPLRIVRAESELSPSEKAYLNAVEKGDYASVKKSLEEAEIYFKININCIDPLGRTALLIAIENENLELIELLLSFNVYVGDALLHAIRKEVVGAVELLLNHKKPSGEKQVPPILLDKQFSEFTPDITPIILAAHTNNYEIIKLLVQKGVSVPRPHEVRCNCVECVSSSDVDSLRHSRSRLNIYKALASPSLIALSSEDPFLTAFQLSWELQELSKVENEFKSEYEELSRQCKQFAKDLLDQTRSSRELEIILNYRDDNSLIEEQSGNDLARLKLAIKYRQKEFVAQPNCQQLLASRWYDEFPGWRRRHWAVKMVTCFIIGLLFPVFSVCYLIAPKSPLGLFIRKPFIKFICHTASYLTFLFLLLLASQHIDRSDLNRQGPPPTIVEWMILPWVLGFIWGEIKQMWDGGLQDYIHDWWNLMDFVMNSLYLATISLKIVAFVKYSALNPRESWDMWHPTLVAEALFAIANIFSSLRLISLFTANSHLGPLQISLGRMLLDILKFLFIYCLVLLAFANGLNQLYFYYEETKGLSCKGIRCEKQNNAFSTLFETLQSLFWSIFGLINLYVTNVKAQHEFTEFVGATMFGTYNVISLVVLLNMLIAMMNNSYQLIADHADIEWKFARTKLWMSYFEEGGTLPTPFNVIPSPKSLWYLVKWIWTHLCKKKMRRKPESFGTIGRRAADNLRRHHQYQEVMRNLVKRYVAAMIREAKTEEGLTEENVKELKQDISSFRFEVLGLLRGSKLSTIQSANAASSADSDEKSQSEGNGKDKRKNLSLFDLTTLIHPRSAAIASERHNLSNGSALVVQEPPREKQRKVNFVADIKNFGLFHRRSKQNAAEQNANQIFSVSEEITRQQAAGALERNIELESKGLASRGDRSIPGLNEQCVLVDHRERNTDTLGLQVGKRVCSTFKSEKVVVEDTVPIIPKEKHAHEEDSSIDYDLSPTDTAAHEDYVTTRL
TRPC6 act = mouse TRPC6 channel activators, primary screen, cell-based, HEK293, membrane potential dye | AID 2550, 2010 | Short transient receptor potential channel 6 (Mus musculus), Q61143 | B-score at 10 µM | HEK293-TRPC6 membrane potential dye fluorescence; stronger effect = higher value | 310,000 compounds, 0.13% hits;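 active means B-score of the integrated fluorescence ratio above library mean plus 3 SD, and starting fluorescence ratio within library mean plus 5 SD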;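 further: higher score means more depolarization so channel activation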
TRPC4 agonist = activators of mouse TRPC4 channel, primary screen, Fluo4 calcium, HEK293 TRPC4beta/mu-opioid cells; Short transient receptor potential channel 4 (Mus musculus), Q9QUQ5; 310,000 compounds, 0.49% hits; Fluo4 calcium fluorescence; stronger effect = higher value; AID 2237, 2010; B-score at 10 µM;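 active means B-score above 5 SD of library B-scores, and initial fluorescence ratio not above library mean plus 5 SD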;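 further: positive B-score marks a calcium rise read as TRPC4 activation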
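system = HEK293 cells stably co-expressing mouse TRPC4beta and mu-opioid receptor | schedule = Fluo4 dye loading 45 min at room temperature, 110 s recording | measure = B-scored integrated calcium fluorescence ratio | signal = Fluo4 calcium-sensitive dye fluorescence, kinetic, 1 Hz baseline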
TRPC4 block = inhibitors of mouse TRPC4 channel, primary screen, Fluo4 calcium, HEK293 TRPC4beta/mu-opioid cells | DAMGO-evoked Fluo4 calcium flux; stronger effect = lower value | 300,000 compounds, 0.39% hits | AID 2247, 2010 | Short transient receptor potential channel 4 (Mus musculus), Q9QUQ5 | B-score at 10 µM;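 active means B-score over 3 SD under the library average, no early fluorescence shift, positive overall ratio signal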
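Assay system: TRPC4beta/mu-opioid receptor HEK293 cell line; compound dosing: single concentration per test compound; detection: Fluo4 Ca2+ flux fluorescence; evaluation: per-well B score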
Kir21 inh = inhibitors of mouse Kir2.1 inward-rectifier potassium channel. 310,000 compounds, 0.85% hits. AID 1672, 2009. Inward rectifier potassium channel 2 (Mus musculus), P35561. HEK293-Kir2.1, FluxOR thallium flux fluorescence; stronger effect = lower value. B-score at 10 µM;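 active means fluorescence ratio B-score at or below minus 3 SD of library scores, with starting-brightness B-score within 2 SD, cut at about -4.2 in these data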;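 further: channel flux triggered by added potassium and thallium sulfate stimulus; B-score of peak minus minimum fluorescence over baseline after thallium stimulus; more negative B-score means stronger Kir2.1 block with less thallium influx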
HEK293 MPD ctr = parental HEK293 membrane potential modulation, confirmation, counter-screen for TRPC6 modulator project, cell-based. 2,400 compounds, 51% hits. membrane potential signal change, % at 10 µM. membrane potential dye fluorescence. AID 488924, 2010. shares compounds with TRPC6 inh;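 active means membrane potential signal moves up or down beyond 5 SD from buffer-only wells, on both duplicate plates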
HEK293 MPD ctr 2 = parental HEK293 nonspecific activity of TRPC6 modulators, second screen | shares compounds with TRPC6 inh | membrane potential dye fluorescence; after compound, maximal acetylcholine stimulation | inhibition, % at 10 µM | 2,400 compounds, 14% hits;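 active means membrane potential signal drops by more than 5 SD from the mean control signal, in both duplicate plates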;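 further: plate controls were acetylcholine ECmax control wells for no effect and buffer only wells for full effect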
TRPC4/MOR mod = TRPC4 modulation by TRPC6 hit compounds, confirmation, selectivity assay for TRPC6 modulator project, cell-based, HEK293 TRPC4/mu-opioid, membrane potential dye, mouse; membrane potential fluorescence; shares compounds with TRPC6 inh; percent change from control (negative = decrease, positive = increase), % at 10 µM; 2,400 compounds, 69% hits; AID 488927, 2010;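 active means membrane potential signal moved up or down beyond 5 SD of buffer control wells, in both duplicate plates, actives on both sides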;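 further: plate controls were assay buffer wells for no effect and DAMGO maximal-effect wells for full effect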
TRPC4 ctr inh 2 = mouse TRPC4 off-target activity of TRPC6 modulators, second screen; shares compounds with TRPC6 inh; HEK293 TRPC4/mu-opioid, membrane potential dye fluorescence; stimulated with maximal-effect DAMGO; inhibition, % at 10 µM; 2,400 compounds, 55% hits; AID 488928;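 active means drop in membrane potential signal beyond 5 SD of the control wells in both duplicate plates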;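 further: TRPC4 counter screen for TRPC6 hits run under conditions tuned for TRPC6 not TRPC4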
TRPC6 inh conf = mouse TRPC6 channel inhibitors, confirmation, HEK293 cells, membrane potential dye, duplicate; ACh-evoked depolarization; shares compounds with TRPC6 inh; inhibition, % at 10 µM; 3,300 compounds, 43% hits;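 active means fluorescence ratio falls more than 5 SD below the full-stimulation control mean, in both duplicate runs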;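 further: integrated fluorescence ratio of peak minus minimum over baseline after agonist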
TRPC6 act confirm = mouse TRPC6 channel activators, confirmation, HEK293 cells, membrane potential dye, duplicate; shares compounds with TRPC6 inh; HEK293-TRPC6 membrane potential dye fluorescence, FDSS; activation, % at 10 µM; 2,800 compounds, 11% hits; AID 488961, 2010;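 active means ratio signal rise beyond 5 SD above unstimulated control wells' mean, seen in both duplicate runs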;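 further: plate controls were buffer EC0 wells for no effect and acetylcholine ECmax response for full effect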
* marks the source's active call; other numbers are inactive results; i = inactive; . = no result given. This is a sample that favours compounds with a hit; in the whole collection about 3% have one here.

SMILES	TRPC6 inh	TRPC4 potent	TRPC6 act	TRPC4 agonist	TRPC4 block	Kir21 inh	HEK293 MPD ctr	HEK293 MPD ctr 2	TRPC4/MOR mod	TRPC4 ctr inh 2	TRPC6 inh conf	TRPC6 act confirm
Cc1ccc(-c2c(C(=O)N(C)Cc3ccccc3)oc(=O)c3ccccc23)cc1	i	i	i	i	i	-0.28	.	.	.	.	.	.
CN(Cc1cccc(F)c1)C(=O)C(c1ccccc1)c1ccccc1	i	i	i	i	i	-0.27	.	.	.	.	.	.
O=Cc1ccc(OC(=O)Cc2ccc(F)cc2)cc1	i	i	i	i	i	-0.64	.	.	.	.	.	.
Cc1cc(Cl)c(OCCCNCc2ccccc2)c(Br)c1	i	i	12*	i	i	-11	302%*	i	68%*	i	i	139%*
O=C(NCCCN1CCCC1)c1cc2c(Cl)nc3ccccc3c2s1	-6.6*	i	i	i	i	-0.99	i	i	i	35%*	i	i
CCN(CC)CCNC(=O)CCc1nnc2ccc(N3CCC(C)CC3)nn12	i	i	i	i	i	-0.11	.	.	.	.	.	.
Cc1cccc2nc(-c3cccnc3)c(NCCC(C)C)n12	-5.5*	i	i	i	i	-0.64	i	i	-24%*	84%*	41%*	i
Cc1ccc2c(c1)N(CC(=O)NCCCN1CCCCC1)C(=O)CO2	i	i	i	i	i	-0.08	.	.	.	.	.	.
CC1C/C(=N/NC(=O)c2ccc(CSc3nc4ccccc4[nH]3)cc2)CC(C)(C)C1 (stereo not drawn)	i	i	i	i	i	0.13	.	.	.	.	.	.
CCCC(=O)NC(c1ccc(C(C)C)cc1)c1ccc2cccnc2c1O (stereo not drawn)	-6.4*	i	i	i	i	0.68	i	i	i	i	i	i
Cc1cccc(C)c1OCc1cc(C(=O)N(C)CCc2ccccn2)no1	i	i	i	i	i	-1.6	.	.	.	.	.	.
Cc1cccn2c(=O)c3cc(C(=O)NCC4CCCO4)c(=N)n(C4CCCC4)c3nc12 (stereo not drawn)	-5.8*	i	i	i	i	0.18	-82%*	i	-16%*	32%*	i	i
Cc1ccc(-c2nnc(SCc3nc4ccccc4[nH]3)n2Cc2ccco2)cc1	i	i	i	i	i	0.02	.	.	.	.	.	.
Cc1c(C)n(Cc2ccccc2)c2ncnc(NCCCN(C)C)c12	-6*	i	i	i	i	1.1	-102%*	i	-20%*	54%*	42%*	i
Cc1cc(CNC(=S)Nc2ccc(Br)cc2Cl)nn1C	i	i	i	i	i	-0.28	.	.	.	.	.	.
CC(C)NC(=O)C(c1ccc(F)cc1)N(Cc1ccco1)C(=O)CCC(=O)Nc1ccccn1 (stereo not drawn)	i	i	i	i	i	-1.8	.	.	.	.	.	.
c1ccc(-n2cc(CN3CCCC(CN4CCCC4)C3)c(-c3ccc4c(c3)OCO4)n2)cc1 (stereo not drawn)	-5.8*	i	i	i	i	0.22	i	i	i	73%*	i	i
CC(C)C(Sc1nc(-c2ccccc2)cc(-c2ccccc2)c1C#N)C(=O)O (stereo not drawn)	i	i	13*	i	i	0.1	355%*	i	66%*	i	i	126%*
COc1cccc(-c2cccc(NC(=O)C3CCN(Cc4ccc(C)o4)CC3)c2)c1	-5.3*	i	i	i	i	-2.6	128%*	i	18%*	44%*	i	.
COc1ccc2nc(/C=N/NC(=O)[C@H](CCSC)NC(=O)OC(C)(C)C)ccc2c1	i	i	i	i	i	0.78	.	.	.	.	.	.
CCCCCOc1ccc(Br)cc1CSC(=N)N	-6.4*	i	i	i	i	-12*	135%*	i	24%*	76%*	i	.
COc1ccccc1NC(=O)C1CCN(S(=O)(=O)c2ccc3c(c2)NC(=O)CO3)CC1	i	i	i	i	i	-0.34	.	.	.	.	.	.
FC(F)(F)c1ccc2c(c1)n(Cc1ccccc1)c1[n+]2CCCCC1	-5.1*	i	i	i	i	1.5	i	i	i	i	i	i
O=C(NCCCn1ccnc1)Nc1ccc2c(c1)OCO2	i	i	i	i	i	-0.87	.	.	.	.	.	.
Cn1c(=O)[nH]c2ccc([N+](=O)[O-])nc21	i	i	i	i	i	0.02	.	.	.	.	.	.
CCn1cc(C(=O)NCCCN(CC(C)C)CC(C)C)c(=O)c2cc(S(=O)(=O)N(C)C3CCCCC3)ccc21	i	i	i	i	i	3	.	.	.	.	.	.
